This is an account of results in ChEMBL document CHEMBL1157613, “Salicylic acid based small molecule inhibitor for the oncogenic Src homology-2 domain containing protein tyrosine phosphatase-2 (SHP2)” (J Med Chem, 2010).

The source made the active and inactive calls. No cut-off for these calls is given here.

The first assay addresses T1, Tyrosine-protein phosphatase non-receptor type 11 (Homo sapiens, UniProt Q06124).
T1 sequence (Q06124 whole entry): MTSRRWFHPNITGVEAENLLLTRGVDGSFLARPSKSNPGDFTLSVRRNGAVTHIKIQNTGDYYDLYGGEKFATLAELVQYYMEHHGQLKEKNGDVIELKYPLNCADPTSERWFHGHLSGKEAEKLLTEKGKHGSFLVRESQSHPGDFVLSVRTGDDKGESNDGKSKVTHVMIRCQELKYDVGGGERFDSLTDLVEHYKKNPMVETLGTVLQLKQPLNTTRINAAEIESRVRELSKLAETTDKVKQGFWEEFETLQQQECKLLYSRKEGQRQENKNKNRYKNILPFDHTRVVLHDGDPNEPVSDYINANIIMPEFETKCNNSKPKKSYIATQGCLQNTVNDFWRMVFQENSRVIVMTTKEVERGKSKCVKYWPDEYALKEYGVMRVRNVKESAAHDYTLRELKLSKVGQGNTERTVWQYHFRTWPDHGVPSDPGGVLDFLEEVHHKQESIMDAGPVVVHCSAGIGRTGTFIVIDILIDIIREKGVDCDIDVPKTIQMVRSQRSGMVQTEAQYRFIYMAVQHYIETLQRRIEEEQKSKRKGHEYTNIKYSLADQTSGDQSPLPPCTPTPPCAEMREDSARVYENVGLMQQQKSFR
The assay is described as follows: Inhibition of SHP2 […] expressed in Escherichia coli BL21 (DE3) assessed as inhibition of p-nitrophenyl phosphate hydrolysis at pH 7 by spectrophotometry.
In general, IC50 refers to the concentration needed to halve the response being measured. As for `Cn1c(-c2ccccc2)c(-c2cn(CC(=O)NC3c4ccccc4-c4ccccc43)nn2)c2cc(C(=O)O)c(O)cc21`, the IC50 turned out to be 10.4 µM.
`Cn1c(-c2ccccc2)c(-c2cn(CC(=O)Nc3nc4ccccc4s3)nn2)c2cc(C(=O)O)c(O)cc21`: the IC50 was found to be 9.1 µM.
Same read-out and setting: the same measure for `Cn1c(-c2ccccc2)c(-c2cn(CCCC(=O)Nc3ccc(-c4ccccc4)cc3)nn2)c2cc(C(=O)O)c(O)cc21`: 12 µM.
Same read-out and setting: the same measure for `Cn1c(-c2ccccc2)c(-c2cn(CCC(=O)Nc3ccccc3)nn2)c2cc(C(=O)O)c(O)cc21`: 86 µM; for `C#Cc1c(-c2ccccc2)n(C)c2cc(O)c(C(=O)O)cc12`: 212 µM; for `Cn1c(-c2ccccc2)c(-c2cn(CC(=O)Nc3ccc(N4CCOCC4)cc3)nn2)c2cc(C(=O)O)c(O)cc21`: 7.8 µM.
Turning to `Cn1c(-c2ccccc2)c(-c2cn(CCCCC(=O)N3c4ccccc4Sc4ccccc43)nn2)c2cc(C(=O)O)c(O)cc21`, the IC50 came to 8 µM.
Same read-out and setting: the result for `Cn1c(-c2ccccc2)c(-c2cn(CC(=O)Nc3ccc(-c4ccccc4)cc3)nn2)c2cc(C(=O)O)c(O)cc21` reads 9.3 µM.

Another assay addresses T2, Tyrosine-protein phosphatase non-receptor type 11 (Homo sapiens) (UniProt Q06124).
T2 sequence (whole entry): T1 sequence (Q06124 whole entry)
Nature of the assay: Inhibition of SHP2-dependent ERK1/2 activation in EGF-stimulated HEK293 cells assessed as phosphorylated ERK1/2 level at 20 uM treated for 3 hrs before EGF challenge measured after 60 mins of EGF stimulation by immunoblot analysis. The class given is cell-based. In outline: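 HEK293 cells in DMEM with 10% FCS, 4 × 10^5 per well, grown 24 h. They were serum-deprived 16 h, given vehicle or compound at 0-20 μM for 3 h, then stimulated with EGF 2 ng/mL for 60 min. Lysates (30 μg) were run on 10% SDS-PAGE and immunoblotted for phospho-ERK1/2, normalised to total ERK1/2.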
(A western blot detects proteins with antibodies after separation by electrophoresis.)
Turning to `Cn1c(-c2ccccc2)c(-c2cn(CCC(=O)Nc3ccccc3)nn2)c2cc(C(=O)O)c(O)cc21`, the inhibition result was “inactive”.
